Reference: the RNAGym collection of RNA variant scans (doi:10.1126/science.aae0568)
Fewer inactive variants are shown than the library holds.

B1: tRNA (parent)
chain: GUUCCGUUGGCGUAAUGGUAACGCGUCUCCCUCCUAAGGAGAAGACUGCGGGUUCGAGUCCCGUACGGAACG

Variants of: B1
Assay: yeast fitness relative to wild type (ratio to wild type); higher = fitter; tRNA-Arg(CCU), competitive growth, 37 C, YPD
In short: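 For this measurement, the tRNA-Arg(CCU) gene was varied by chemical synthesis at a 3% per-site mutation rate across 69 sites, and each variant was placed at the native genomic locus in Saccharomyces cerevisiae. The pooled strains went through a 24-hour competition in YPD at 37°C in six parallel replicates, with amplicons from start and end populations read by 100-nucleotide paired-end sequencing. Darwinian fitness relative to wild type followed from the change in each genotype's frequency. Genotypes needed ≥ 100 starting reads, and estimates < 0.5 were set to 0.5.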

| Variant | yeast fitness |
| --- | --- |
| GUUCCGUUGGCGUAAUGGUAACGCGUCUCCCUCCUAAGGAGUGGACUGCGGCUUCGAGUACCGUACGGAACG | ≤ 0.5 |
| GUUCCGUUGGCGUAAUGGUAACGCGUCUCCCUCCUAAGGAGGAGACUGCGGGUUCGAGUACCGUACGGAACG | 0.512 |
| GUUCCGUUGGCGUAAUGGUAACGCGUCUCCCUCCUAAGGAGUAGCCUGCGGGUUCGAGUCCCGUACGGCACG | 0.67 |
| GUUCCGUUGGCGUAAUGGUAACGCGUCUCCCUCCUAAGGAGGAGACUGCCGGUUCGAGUCCCGUACGGAACG | 0.634 |
| GUUCCGUUGGCGUAAUGGUAACGCGUCUCCCUCCUAAGGAGGAGACUGCGGCUUCGAGUCCCGUAUGAAACG | ≤ 0.5 |
| GUUCCGUUGGCGUAAUGGUAACGCGUCUCCCUCCUAAGGAGUAGACUGCGGGUUCGGGUCCAGGAGGGAACG | ≤ 0.5 |
| GUUCCGUUGGCGUAAUGGUAACGCGUCUCCCUCCUAAGGAGUGGACUGCGGCUUCGAGUCCCGUACGGAACG | ≤ 0.5 |
| GUUCCGUUGGCGUAAUGGUAACGCGUCUCCCUCCUAAGGAGGAGACUGCGGGUCCGAGUCCCGUACGGAACG | 0.815 |
| GUUCCGUUGGCGUAAUGGUAACGCGUCUCCCUCCUAAGGAGGAGACUGCGGGUACGAGUCCCGUACGGAACG | 0.612 |
| GUUCCGUUGGCGUAAUGGUAACGCGUCUCCCUCCUAAGGAGGAGACUGCGGGUUCAAGUCCCCUACGGAACG | 0.51 |
| GUUCCGUUGGCGUAAUGGUAACGCGUCUCCCUCCUAAGGAGGAGACUGCGGCUUCGACUCCCGUACGGAACG | ≤ 0.5 |
| GUUCCGUUGGCGUAAUGGUAACGCGUCUCCCUCCUAAGGAGGAGACUGCGGGUUCGAGUCCGGUACGGAACG | 0.848 |
| GUUCCGUUGGCGUAAUGGUAACGCGUCUCCCUCCUAAGGAGGAGACUGCGGGUUCGAGUCCUGUACGGAACG | 0.962 |
| GUUCCGUUGGCGUAAUGGUAACGCGUCUCCCUCCUAAGGAGGAGACUGCCGGUUCGAGUCCCGUACGGCACG | ≤ 0.5 |
| GUUCCGUUGGCGUAAUGGUAACGCGUCUCCCUCCUAAGGAGGAGACUGGGGGUCCGAGUCCCGUACGGAACG | 0.536 |
| GUUCCGUUGGCGUAAUGGUAACGCGUCUCCCUCCUAAGGAGGAGACUGCGGGUUCGACUCCCGUACGGAACG | 0.906 |
| GUUCCGUUGGCGUAAUGGUAACGCGUCUCCCUCCUAAGGAGGAAACUGCGGGUUCGAGUCCCGUACGGAACG | 0.962 |
| GUUCCGUUGGCGUAAUGGUAACGCGUCUCCCUCCUAAGGAGGAGACUGCGGGUUCGAGUCCCGUACAAAACG | ≤ 0.5 |
| GUUCCGUUGGCGUAAUGGUAACGCGUCUCCCUCCUAAGGAGGAGACAGCGGGCUCGAGUCCCGUACGGAACG | ≤ 0.5 |

| Variant | yeast fitness |
| --- | --- |
| GUUCCGUUGGCGUAAUGGUAACGCGUCUCCCUCCUAAGGAGUCGACUGAGGGUUCGAGUCCCGUACGGAACG | ≤ 0.5 |
| GUUCCGUUGGCGUAAUGGUAACGCGUCUCCCUCCUAAGGAGGAGAUUGCGGCUUCGAGUCACGUACGGAACG | ≤ 0.5 |
| GUUCCGUUGGCGUAAUGGUAACGCGUCUCCCUCCUAAGGAGGAGAAUGCGGGUUCGAGUCCCGUACGAAUCG | 0.568 |
| GUUCCGUUGGCGUAAUGGUAACGCGUCUCCCUCCUAAGGAGUCGACUGCGGGUUCGAGUCCCGCACGCAACG | ≤ 0.5 |
| GUUCCGUUGGCGUAAUGGUAACGCGUCUCCCUCCUAAGGAGUUGACUGCGGGUUCGGGUCCCGUACGGAUCG | 0.574 |
| GUUCCGUUGGCGUAAUGGUAACGCGUCUCCCUCCUAAGGAGUAGACUGCGGGUUCGCGUCUCGUACCGAACG | ≤ 0.5 |
| GUUCCGUUGGCGUAAUGGUAACGCGUCUCCCUCCUAAGGAGGAGACUGCGGGUUCGAGUACAGUACGGAACG | ≤ 0.5 |
| GUUCCGUUGGCGUAAUGGUAACGCGUCUCCCUCCUAAGGAGGAGACUGCGGCUUCGAGUCCAGUACGGAACG | ≤ 0.5 |
| GUUCCGUUGGCGUAAUGGUAACGCGUCUCCCUCCUAAGGAGGAGACUGCGGGUUCGAGUCGCGUAAGGAACG | ≤ 0.5 |
| GUUCCGUUGGCGUAAUGGUAACGCGUCUCCCUCCUAAGGAGGAGACUGCGGCUUCGAGUCCCGUUCGGAACG | ≤ 0.5 |
| GUUCCGUUGGCGUAAUGGUAACGCGUCUCCCUCCUAAGGAGGAGACUGCGGGUUCGAGUCCCCUACGGAACG | 0.69 |
| GUUCCGUUGGCGUAAUGGUAACGCGUCUCCCUCCUAAGGAGGAGACUGCGGGUUCGAGUCCCGUACGUAACG | 0.834 |
| GUUCCGUUGGCGUAAUGGUAACGCGUCUCCCUCCUAAGGAGGAGACUGCGGGUUCGAGUCCCGUACGAAACG | 0.728 |
| GUUCCGUUGGCGUAAUGGUAACGCGUCUCCCUCCUAAGGAGUAGCCUGCGGGUUCGAGUCCCGUACGGAACG | 1.17 |
| GUUCCGUUGGCGUAAUGGUAACGCGUCUCCCUCCUAAGGAGGAGACUGCGGGUUAGAGUCCCGUACGGAACG | 0.607 |
| GUUCCGUUGGCGUAAUGGUAACGCGUCUCCCUCCUAAGGAGGAGACUGCGGGUUCGAGUCCCGUACAGAACG | 0.747 |
| GUUCCGUUGGCGUAAUGGUAACGCGUCUCCCUCCUAAGGAGGAGACUGCGGGUUCGAGUCCCGUACCGAACG | 0.947 |
| GUUCCGUUGGCGUAAUGGUAACGCGUCUCCCUCCUAAGGAGGAGACUGUGGGUUCGAGUCCCGUAAGGAACG | ≤ 0.5 |
| GUUCCGUUGGCGUAAUGGUAACGCGUCUCCCUCCUAAGGAGGAGACUGCCGGUUCGAAUCCCGUACGGCACG | ≤ 0.5 |
